How the values were obtained:
Format in all cases: functional
T47D = assay: Growth inhibition of human T47D cells assessed as cell growth at 10^-4 M after 48 hrs by sulforhodamine B assay; conditions: read-out: Activity
CAKI-1 = assay: Growth inhibition of human CAKI-1 cells assessed as cell growth at 10^-4 M after 48 hrs by sulforhodamine B assay; conditions: CAKI-1, 48 h, read-out: Activity
Outline: (§1)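 Five-dose NCI-60 run (0.01, 0.1, 1, 10 and 100 µM, as 10-fold dilutions from a DMSO stock made at 400× the top final level). Cells were grown in RPMI 1640 with 5% FBS and 2 mM glutamine and plated for 24 h. They were then exposed for 48 h at 37 °C and 5% CO2. TCA fixation was followed by SRB staining with A515 read-out. Percent growth was taken relative to time-zero and control plates.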

OVCAR-8 = assay: Growth inhibition of human OVCAR8 cells assessed as cell growth at 10^-4 M after 48 hrs by sulforhodamine B assay; conditions: OVCAR-8, 48 h, read-out: Activity
IGROV-1 = assay: Growth inhibition of human IGROV1 cells assessed as cell growth at 10^-4 M after 48 hrs by sulforhodamine B assay; conditions: IGROV-1, 48 h, read-out: Activity
Outline: (§2)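 Five-dose screen at NCI. Cells in RPMI 1640 with 5% FBS and 2 mM L-glutamine, seeded at 5000–40,000 cells/well and grown 24 h at 37 °C, 5% CO2 before dosing, with time-zero plates TCA-fixed. Drug diluted from DMSO stock to 0.01, 0.1, 1, 10 and 100 µM final, 48 h. Cells fixed with cold TCA (10% final), stained with 0.4% SRB and read at 515 nm. Percent growth from Tz, control and test absorbances; GI50, TGI and LC50 from dose-response curves.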

M14 = assay: Growth inhibition of human M14 cells assessed as cell growth at 10^-4 M after 48 hrs by sulforhodamine B assay; conditions: M14, 48 h, read-out: Activity
[1] = Growth inhibition of human HCC2998 cells assessed as cell growth at 10^-4 M after 48 hrs by sulforhodamine B assay; conditions: HCC 2998, 48 h, read-out: Activity; outline: as §2
HOP-62 = assay: Growth inhibition of human HOP62 cells assessed as cell growth at 10^-4 M after 48 hrs by sulforhodamine B assay; conditions: HOP-62, 48 h, read-out: Activity; outline: as §2
HL-60(TB) = assay: Growth inhibition of human HL-60(TB) cells assessed as cell growth at 10^-4 M after 48 hrs by sulforhodamine B assay; conditions: HL-60, 48 h, read-out: Activity
Outline: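 HL-60(TB) suspension cells were treated 48 h at 37 °C within the five-dose series (0.01–100 µM), fixed with 16% final TCA and SRB-stained, read at 515 nm. Percentage growth at each concentration = (Ti−Tz)/(C−Tz)×100, or (Ti−Tz)/Tz×100 when Ti<Tz, with time-zero (Tz) and untreated control (C) plates.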

SN12C = assay: Growth inhibition of human SN12C cells assessed as cell growth at 10^-5 M after 48 hrs by sulforhodamine B assay; conditions: read-out: Activity
TK-10 = assay: Growth inhibition of human TK10 cells assessed as cell growth at 10^-5 M after 48 hrs by sulforhodamine B assay; conditions: TK-10, 48 h, read-out: Activity
A498 = assay: Growth inhibition of human A498 cells assessed as cell growth at 10^-5 M after 48 hrs by sulforhodamine B assay; conditions: A498, 48 h, read-out: Activity; outline: as §1
OVCAR-4 = assay: Growth inhibition of human OVCAR4 cells assessed as cell growth at 10^-5 M after 48 hrs by sulforhodamine B assay; conditions: OVCAR-4, 48 h, read-out: Activity
A549 [2] = assay: Growth inhibition of human A549/ATCC cells assessed as cell growth at 10^-5 M after 48 hrs by sulforhodamine B assay; conditions: A549, 48 h, read-out: Activity; outline: as §1
K562 = assay: Growth inhibition of human K562 cells assessed as cell growth at 10^-5 M after 48 hrs by sulforhodamine B assay; conditions: K562, 48 h, read-out: Activity
786-0 [3] = assay: Growth inhibition of human 786-0 cells assessed as cell growth at 10^-6 M after 48 hrs by sulforhodamine B assay; conditions: 786-0, 48 h, read-out: Activity; outline: as §1
SK-MEL-5 [4] = assay: Growth inhibition of human SK-MEL-5 cells assessed as cell growth at 10^-6 M after 48 hrs by sulforhodamine B assay; conditions: SK-MEL-5, 48 h, read-out: Activity
SF-539 = assay: Growth inhibition of human SF539 cells assessed as cell growth at 10^-6 M after 48 hrs by sulforhodamine B assay; conditions: SF-539, 48 h, read-out: Activity
COLO 205 = assay: Growth inhibition of human COLO205 cells assessed as cell growth at 10^-6 M after 48 hrs by sulforhodamine B assay; conditions: COLO 205, 48 h, read-out: Activity; outline: as §1
[5] = Growth inhibition of human EKVX cells assessed as cell growth at 10^-6 M after 48 hrs by sulforhodamine B assay; conditions: read-out: Activity; outline: as §2
A549 [6] = assay: Growth inhibition of human A549/ATCC cells assessed as cell growth at 10^-6 M after 48 hrs by sulforhodamine B assay; conditions: A549, 48 h, read-out: Activity; outline: as §1
786-0 [7] = assay: Growth inhibition of human 786-0 cells assessed as cell growth at 10^-7 M after 48 hrs by sulforhodamine B assay; conditions: 786-0, 48 h, read-out: Activity; outline: as §1
MDA-MB-435 [8] = assay: Growth inhibition of human MDA-MB-435 cells assessed as cell growth at 10^-7 M after 48 hrs by sulforhodamine B assay; conditions: MDA-MB-435, 48 h, read-out: Activity
SW-620 = assay: Growth inhibition of human SW620 cells assessed as cell growth at 10^-7 M after 48 hrs by sulforhodamine B assay; conditions: SW-620, 48 h, read-out: Activity
HT-29 = assay: Growth inhibition of human HT-29 cells assessed as cell growth at 10^-7 M after 48 hrs by sulforhodamine B assay; conditions: HT-29, 48 h, read-out: Activity; outline: as §2
MDA-MB-231 = assay: Growth inhibition of human MDA-MB-231 cells assessed as cell growth at 10^-8 M after 48 hrs by sulforhodamine B assay; conditions: MDA-MB-231, 48 h, read-out: Activity
SK-MEL-5 [9] = assay: Growth inhibition of human SK-MEL-5 cells assessed as cell growth at 10^-8 M after 48 hrs by sulforhodamine B assay; conditions: SK-MEL-5, 48 h, read-out: Activity
SK-MEL-28 = assay: Growth inhibition of human SK-MEL-28 cells after 48 hrs by sulforhodamine B assay; conditions: SK-MEL-28, 48 h; for CC50: read-out: LC50 (the source's name)
Outline: (§3)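 Adherent cells in RPMI 1640 with 5% FBS and 2 mM L-glutamine were plated at 5000–40,000 cells/well and grown 24 h. Five concentrations (0.01–100 µM, DMSO stock) were added for 48 h at 37 °C. Cells were fixed with cold TCA (10% final) and stained with SRB, read at 515 nm. GI50 came from log concentration–growth curves against time-zero and control plates.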

MDA-MB-435 [10] = assay: Growth inhibition of human MDA-MB-435 cells after 48 hrs by sulforhodamine B assay; conditions: MDA-MB-435, 48 h, read-out: LC50 (the source's name); outline: as §3

O=S(=O)(Nc1ccc(Cl)cc1)c1ccc2nc(-c3ccccc3)c(-c3ccccc3)nc2c1
growth at 100 µM (T47D): 37% | growth at 100 µM (CAKI-1): 65% | growth at 100 µM (OVCAR-8): 72% | growth at 100 µM (IGROV-1): 73% | growth at 100 µM (M14): 77% | growth at 100 µM [1]: 85% | growth at 100 µM (HOP-62): 44% | growth at 100 µM (HL-60(TB)): 45% | growth at 10 µM (SN12C): 21% | growth at 10 µM (TK-10): 9% | growth at 10 µM (A498): -5% | growth at 10 µM (OVCAR-4): 12% | growth at 10 µM (A549 [2]): 5% | growth at 10 µM (K562): 11% | growth at 1 µM (786-0 [3]): 93% | growth at 1 µM (SK-MEL-5 [4]): 83% | growth at 1 µM (SF-539): 101% | growth at 1 µM (COLO 205): 103% | growth at 1 µM [5]: 91% | growth at 1 µM (A549 [6]): 87% | growth at 0.1 µM (786-0 [7]): 88% | growth at 0.1 µM (MDA-MB-435 [8]): 92% | growth at 0.1 µM (SW-620): 91% | growth at 0.1 µM (HT-29): 100% | growth at 0.01 µM (MDA-MB-231): 99% | growth at 0.01 µM (SK-MEL-5 [9]): 95% | TGI (SK-MEL-28): > 100 µM | CC50 (SK-MEL-28): > 100 µM | CC50 (MDA-MB-435 [10]): > 100 µM

O=S(=O)(Nc1ccccn1)c1ccc2nc(-c3ccccc3)c(-c3ccccc3)nc2c1
growth at 100 µM (T47D): -1% | growth at 100 µM (CAKI-1): 73% | growth at 100 µM (OVCAR-8): 46% | growth at 100 µM (IGROV-1): 63% | growth at 100 µM (M14): 69% | growth at 100 µM [1]: 64% | growth at 100 µM (HOP-62): 39% | growth at 100 µM (HL-60(TB)): 29% | growth at 10 µM (SN12C): 26% | growth at 10 µM (TK-10): 4% | growth at 10 µM (A498): -8% | growth at 10 µM (OVCAR-4): 10% | growth at 10 µM (A549 [2]): 9% | growth at 10 µM (K562): 9% | growth at 1 µM (786-0 [3]): 96% | growth at 1 µM (SK-MEL-5 [4]): 78% | growth at 1 µM (SF-539): 96% | growth at 1 µM (COLO 205): 94% | growth at 1 µM [5]: 89% | growth at 1 µM (A549 [6]): 96% | growth at 0.1 µM (786-0 [7]): 92% | growth at 0.1 µM (MDA-MB-435 [8]): 102% | growth at 0.1 µM (SW-620): 102% | growth at 0.1 µM (HT-29): 97% | growth at 0.01 µM (MDA-MB-231): 110% | growth at 0.01 µM (SK-MEL-5 [9]): 95% | TGI (SK-MEL-28): > 100 µM | CC50 (SK-MEL-28): > 100 µM | CC50 (MDA-MB-435 [10]): > 100 µM
